The source of these data is ChEMBL document CHEMBL3124759, “Synthesis, nicotinic acetylcholine receptor binding, and antinociceptive properties of 2'-fluoro-3'-(substituted pyridinyl)-7-deschloroepibatidine analogues” (J Med Chem, 2014).

The inhibition in vivo is the change of the read-out against control, counted positive when it falls. As a reminder, the ED50 is the dose that gives a 50% effect, or the effect in half of the subjects. In general, Emax refers to the maximal effect, on the per cent scale that the assay sets. In general, EC50 refers to the concentration that produces a half-maximal response. As a reminder, the IC50 is the concentration that inhibits the measured activity by half.

In assay [1] the test system is Mus musculus. The assay is described as follows: Inhibition of nicotine-induced antinociception in mouse at 100 ug/kg, sc after 5 mins by hot plate test relative to control. The class given is functional. For orientation: In hot-plate and tail-flick tests a longer latency is read as antinociception.
In assay [2] the test system is Mus musculus. Kind of assay: Antinociceptive activity in mouse at 10 mg/kg, sc after 5 mins by tail flick test relative to control. To be noted: route subcutaneous. In kind it is functional.
For assay [3], the species on record is Rattus norvegicus. Kind of assay: Selectivity ratio of IC50 for rat alpha7 nAChR to IC50 for rat alpha4beta2 nAChR.
Assay [4] has as its system Mus musculus. Kind of assay: Effect on hypothermia in sc dosed mouse after 30 mins. The class given is functional. The settings on record: 0.5 h.
Assay [5] relates to Mus musculus. The assay is described as follows: Effect on spontaneous activity in sc dosed mouse after 5 mins. The class given is functional.
The subject of assay [6] is Mus musculus. The assay is described as follows: Antinociceptive activity in mouse at 10 mg/kg, sc by hot plate test relative to control. The class given is functional. To be noted: route subcutaneous.
For assay [7], the system named is Mus musculus. Kind of assay: Inhibition of nicotine-induced antinociception in mouse at 10000 ug/kg, sc after 5 mins by hot plate test relative to control. The class given is functional.
For assay [8], the target named is Neuronal acetylcholine receptor subunit alpha-7 (Rattus norvegicus) (UniProt Q05941). Kind of assay: Agonist activity at rat alpha7 nAChR expressed in Xenopus laevis oocytes assessed as stimulation of acetylcholine-induced current at 100 uM by two-electrode voltage clamp electrophysiological analysis relative to acetylcholine. The class given is cell-based. The essentials:
(§1)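 Rat receptors expressed in Xenopus oocytes, two-electrode voltage clamp. Current evoked by 100 µM test compound was compared with the mean of three preceding ACh applications. The response was expressed as a percentage of the maximal ACh response.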
(In general: Two-electrode voltage clamp holds a large cell at a set potential and records current.)

In assay [9] the test system is Mus musculus. The assay is described as follows: Inhibition of nicotine-induced antinociception in mouse at 1000 ug/kg, sc after 5 mins by hot plate test relative to control. The class given is functional.
The test system of assay [10] is Mus musculus. Kind of assay: Inhibition of nicotine-induced antinociception in mouse at 100 ug/kg, sc after 5 mins by tail flick test relative to control. In kind it is functional.
Assay [11] concerns the target Neuronal acetylcholine receptor; alpha3/beta4 (Rattus norvegicus) (UniProt P04757+P12392). Kind of assay: Agonist activity at rat alpha3beta4 nAChR expressed in Xenopus laevis oocytes assessed as stimulation of acetylcholine-induced current at 100 uM by two-electrode voltage clamp electrophysiological analysis relative to acetylcholine. The class given is cell-based. The essentials: as §1

Assay [12] concerns the target Neuronal acetylcholine receptor subunit alpha-7 (Rattus norvegicus) (UniProt Q05941). The assay is described as follows: Antagonist activity at rat alpha7 nAChR expressed in Xenopus laevis oocytes assessed as inhibition of acetylcholine-induced current at 100 uM by two-electrode voltage clamp electrophysiological analysis relative to acetylcholine. The class given is cell-based.

The subject of assay [13] is Mus musculus. The assay is described as follows: Antinociceptive activity in sc dosed mouse after 5 mins by tail flick test. The class given is functional.
The subject of assay [14] is Mus musculus. Kind of assay: Antinociceptive activity in sc dosed mouse by hot plate test. In kind it is functional.
The target in assay [15] is T1, Neuronal acetylcholine receptor; alpha4/beta2 (Rattus norvegicus) (UniProt P09483+P12390). The assay is described as follows: Agonist activity at rat alpha4beta2 nAChR expressed in Xenopus laevis oocytes assessed as stimulation of acetylcholine-induced current at 100 uM by two-electrode voltage clamp electrophysiological analysis relative to acetylcholine. The class given is cell-based. The method in brief:
as §1

Assay [16] deals with Neuronal acetylcholine receptor; alpha3/beta4 (Rattus norvegicus, UniProt P04757+P12392). Kind of assay: Agonist activity at rat alpha3beta4 nAChR expressed in Xenopus laevis oocytes assessed as stimulation of acetylcholine-induced current by two-electrode voltage clamp electrophysiological analysis. In kind it is cell-based.
Assay [17] concerns the target Neuronal acetylcholine receptor; alpha4/beta2 (Rattus norvegicus, UniProt P09483+P12390). Kind of assay: Antagonist activity at rat alpha4beta2 nAChR expressed in Xenopus laevis oocytes assessed as inhibition of acetylcholine-induced current by two-electrode voltage clamp electrophysiological analysis. In kind it is cell-based. The essentials:
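Two-electrode voltage clamp on rat α4β2, α3β4 or α7 nAChRs expressed in Xenopus oocytes. Compounds were tested across a concentration range to build concentration-inhibition curves. Data were fitted to I = Imax/[1+(IC50/X)^n] to derive IC50 and Hill coefficient.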

Assay [18] has as its target T1, Neuronal acetylcholine receptor; alpha4/beta2 (Rattus norvegicus). Kind of assay: Antagonist activity at rat alpha4beta2 nAChR expressed in Xenopus laevis oocytes assessed as inhibition of acetylcholine-induced current at 100 uM by two-electrode voltage clamp electrophysiological analysis relative to acetylcholine. The class given is cell-based.
Assay [19] deals with Mus musculus. The assay is described as follows: Inhibition of nicotine-induced antinociception in sc dosed mouse after 5 mins by hot plate test. The class given is functional.
The subject of assay [20] is Mus musculus. Kind of assay: Inhibition of nicotine-induced antinociception in sc dosed mouse after 5 mins by tail flick test. In kind it is functional.

Chain of Neuronal acetylcholine receptor subunit alpha-7 (Rattus norvegicus) (Q05941 whole entry): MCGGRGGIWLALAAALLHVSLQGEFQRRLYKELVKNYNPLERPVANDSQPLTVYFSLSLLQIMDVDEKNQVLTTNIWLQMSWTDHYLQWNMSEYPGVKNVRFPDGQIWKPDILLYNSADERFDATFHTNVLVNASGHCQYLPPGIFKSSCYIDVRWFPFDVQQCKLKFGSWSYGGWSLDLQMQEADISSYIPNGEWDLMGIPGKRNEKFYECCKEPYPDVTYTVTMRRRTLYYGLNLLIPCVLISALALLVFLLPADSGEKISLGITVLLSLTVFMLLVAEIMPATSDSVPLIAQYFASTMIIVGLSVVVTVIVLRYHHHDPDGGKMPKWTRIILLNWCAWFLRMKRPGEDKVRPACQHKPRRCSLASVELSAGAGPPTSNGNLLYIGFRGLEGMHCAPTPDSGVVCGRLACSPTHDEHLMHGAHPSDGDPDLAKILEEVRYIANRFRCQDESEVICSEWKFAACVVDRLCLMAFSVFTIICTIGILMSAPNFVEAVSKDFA
Chain of Neuronal acetylcholine receptor; alpha3/beta4 (P04757 whole entry): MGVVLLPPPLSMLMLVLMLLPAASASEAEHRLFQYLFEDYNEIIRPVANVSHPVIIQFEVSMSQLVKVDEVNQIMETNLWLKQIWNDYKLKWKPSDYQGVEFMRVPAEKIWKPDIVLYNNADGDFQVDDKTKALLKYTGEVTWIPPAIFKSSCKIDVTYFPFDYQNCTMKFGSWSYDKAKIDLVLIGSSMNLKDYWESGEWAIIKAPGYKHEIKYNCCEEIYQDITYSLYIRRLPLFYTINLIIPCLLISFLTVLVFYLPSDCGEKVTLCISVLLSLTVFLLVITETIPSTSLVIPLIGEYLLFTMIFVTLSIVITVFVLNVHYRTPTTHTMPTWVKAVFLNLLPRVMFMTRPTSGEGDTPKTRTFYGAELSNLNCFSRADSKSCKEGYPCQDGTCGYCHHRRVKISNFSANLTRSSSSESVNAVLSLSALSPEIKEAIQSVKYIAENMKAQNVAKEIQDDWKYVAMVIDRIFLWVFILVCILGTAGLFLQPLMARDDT
Chain of Neuronal acetylcholine receptor; alpha3/beta4 (P12392 whole entry): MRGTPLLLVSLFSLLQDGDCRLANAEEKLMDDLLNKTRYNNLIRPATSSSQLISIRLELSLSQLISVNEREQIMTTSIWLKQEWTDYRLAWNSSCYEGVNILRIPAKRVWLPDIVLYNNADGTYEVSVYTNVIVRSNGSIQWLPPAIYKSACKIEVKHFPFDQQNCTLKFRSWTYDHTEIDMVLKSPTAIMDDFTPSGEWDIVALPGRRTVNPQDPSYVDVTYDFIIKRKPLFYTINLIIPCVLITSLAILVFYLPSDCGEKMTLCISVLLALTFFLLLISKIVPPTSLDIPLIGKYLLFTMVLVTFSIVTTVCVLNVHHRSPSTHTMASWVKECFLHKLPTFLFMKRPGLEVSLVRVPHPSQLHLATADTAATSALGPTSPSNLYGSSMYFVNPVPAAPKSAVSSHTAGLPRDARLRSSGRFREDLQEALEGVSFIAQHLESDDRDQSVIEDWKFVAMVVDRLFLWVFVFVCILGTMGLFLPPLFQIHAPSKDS
Chain of Neuronal acetylcholine receptor; alpha4/beta2 (P09483 whole entry): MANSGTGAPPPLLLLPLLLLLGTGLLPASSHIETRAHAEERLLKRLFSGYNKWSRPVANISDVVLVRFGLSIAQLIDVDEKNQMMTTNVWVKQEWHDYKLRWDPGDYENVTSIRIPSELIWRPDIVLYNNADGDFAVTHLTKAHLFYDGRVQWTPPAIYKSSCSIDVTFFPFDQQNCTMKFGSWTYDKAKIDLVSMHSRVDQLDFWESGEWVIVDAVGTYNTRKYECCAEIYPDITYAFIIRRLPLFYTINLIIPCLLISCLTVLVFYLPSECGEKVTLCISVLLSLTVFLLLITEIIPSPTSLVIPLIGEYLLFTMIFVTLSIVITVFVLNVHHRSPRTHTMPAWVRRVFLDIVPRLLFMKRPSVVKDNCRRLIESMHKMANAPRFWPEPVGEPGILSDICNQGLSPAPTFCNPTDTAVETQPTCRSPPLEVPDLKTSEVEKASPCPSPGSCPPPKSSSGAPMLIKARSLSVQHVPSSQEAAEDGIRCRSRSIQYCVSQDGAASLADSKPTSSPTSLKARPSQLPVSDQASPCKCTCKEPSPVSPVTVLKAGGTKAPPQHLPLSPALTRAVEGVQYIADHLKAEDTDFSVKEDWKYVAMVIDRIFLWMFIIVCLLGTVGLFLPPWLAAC
Chain of Neuronal acetylcholine receptor; alpha4/beta2 (P12390 whole entry): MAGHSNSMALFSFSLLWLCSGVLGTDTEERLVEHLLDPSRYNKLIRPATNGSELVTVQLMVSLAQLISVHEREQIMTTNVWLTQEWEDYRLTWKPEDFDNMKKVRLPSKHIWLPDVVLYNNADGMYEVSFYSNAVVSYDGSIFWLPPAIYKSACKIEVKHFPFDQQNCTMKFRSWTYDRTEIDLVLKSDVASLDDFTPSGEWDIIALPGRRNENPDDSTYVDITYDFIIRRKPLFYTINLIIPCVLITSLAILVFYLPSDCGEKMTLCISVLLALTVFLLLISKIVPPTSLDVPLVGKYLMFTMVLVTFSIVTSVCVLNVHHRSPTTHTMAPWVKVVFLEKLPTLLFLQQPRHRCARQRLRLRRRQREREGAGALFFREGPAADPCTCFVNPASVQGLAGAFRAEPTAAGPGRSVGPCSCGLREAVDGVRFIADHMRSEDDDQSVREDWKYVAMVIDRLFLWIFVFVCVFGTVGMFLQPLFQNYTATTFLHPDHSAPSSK

Compound `COc1ccc(-c2cc([C@H]3C[C@H]4CC[C@H]3N4)cnc2F)cn1` (racemic) gave an inhibition in vivo at 0.1 mg/kg in [1] of 0%.

For `O=[N+]([O-])c1ccc(-c2cc([C@H]3C[C@H]4CC[C@H]3N4)cnc2F)cc1` (racemic), in assay [2], the Activity was determined as 5%. The Ratio IC50 in [3] was determined as 10. In addition, the 50% effective dose (ED50) in assay [4] is 0.21 mg/kg; in [5], 0.22 mg/kg.

With `O=[N+]([O-])c1cccc(-c2cc(C3CC4CCC3N4)cnc2F)c1` (racemic), the Activity in [2] is 3%; in assay [6], 20%. This compound also had an ED50 in [5] of 6.5 mg/kg.

With `COc1cc(-c2cc([C@H]3C[C@H]4CC[C@H]3N4)cnc2F)ccn1` (racemic), the inhibition in vivo at 10 mg/kg in assay [7] turned out to be 40%.

For `Fc1ncc(C2CC3CCC2N3)cc1-c1cccnc1` (racemic), in assay [8], the maximal response (Emax) was found to be 7%. The compound also had an inhibition in vivo at 1 mg/kg in assay [9] of 10%.

As to `Fc1ccc(-c2cc([C@H]3C[C@H]4CC[C@H]3N4)cnc2F)cn1` (racemic), the inhibition in vivo at 0.1 mg/kg in assay [10] and in assay [1] was 1% each time. Besides, in [11], the maximal effect (Emax) amounted to 9%.

Turning to `Nc1cc(-c2cc([C@H]3C[C@H]4CC[C@H]3N4)cnc2F)ccn1` (racemic), the Emax in assay [8] was determined as 10%.

With `Nc1ccc(-c2cc([C@H]3C[C@H]4CC[C@H]3N4)cnc2F)cn1` (racemic), the Imax in assay [12] was determined as 50%.

Consider `Clc1ccc(C2CC3CCC2N3)cn1` (centres undefined) [EPIBATIDINE], for which the Emax was 97% in [11], 150% in assay [8] and 131% in assay [15]. The median effective dose (ED50) in assay [13] was 0.006 mg/kg; in assay [5], 0.001 mg/kg; in assay [14] it was 0.004 mg/kg.

In the case of `CN1CCC[C@H]1c1cccnc1` [NICOTINE], the Emax in assay [11] was found to be 37%; in [8] it was 43%; in [15] it was 40%. The median effective dose (ED50) in [4] worked out at 1 mg/kg; in assay [5], 0.5 mg/kg.

Turning to `c1cnc2cc3c(cc2n1)[C@@H]1CNC[C@H]3C1` [VARENICLINE], the EC50 in assay [16] stood at 55 µM. The maximum response (Emax) in [11] amounted to 66%; in assay [8], 74%; in assay [15], 13%. Moreover, the Activity is 11% in assay [2] and 10% in assay [6]. Besides, the concentration for half-maximal inhibition (IC50) in assay [17] was determined as 0.2 µM. The Imax in assay [18] came out at 38%. The results for the ED50 in assay [4] and in assay [5] were 2.8 mg/kg and 2.1 mg/kg, respectively. The AD50 amounted to 0.47 mg/kg in assay [19] and 0.0002 mg/kg in [20].
